From ChEMBL document CHEMBL4414644, “A New Approach of Mitigating CYP3A4 Induction Led to the Discovery of Potent Hepatitis B Virus (HBV) Capsid Inhibitor with Optimal ADMET Profiles” (J Med Chem, 2019)

Columns and labels:
[1] = Cytotoxicity in human HepDE19 cells assessed as reduction in cell viability incubated for 5 days by CCK8 assay; type: cell-based
Procedure, shortened: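 HepDE19 cells were grown in DMEM-F12 with 10% FBS, penicillin/streptomycin and 0.5 mg/mL G418, then seeded at 5 × 10^3 cells/well. Compound exposure lasted 5 days. Viability was read with CCK-8 after 2 h at 37 °C, measuring OD450 and OD630. CC50 was the concentration killing 50% of cells; duplicate runs.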

[2] = Induction of CYP3A4 gene expression in cryopreserved human hepatocytes assessed as increase in CYP3A4 mRNA level at 10 uM incubated for 24 hrs by qRT-PCR analysis relative to rifampicin; type: ADME, cell-based
Procedure, shortened: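 Cryopreserved hepatocytes from one human donor were seeded at 1 × 10^6 cells/mL and cultured 24 h in serum-free Williams E. Compounds at 0.1, 1.0 and 10 µM (0.1% DMSO) were added in triplicate for 24 h, with vehicle wells as negative controls. Positive controls were omeprazole for CYP1A2, phenobarbital for CYP2B6 and rifampicin for CYP3A4. mRNA was measured by TaqMan qRT-PCR normalised to PPIA (2^-ΔΔCT) and expressed as % of the positive control.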

Structure (SMILES): CCOC(=O)C1=C(CN2CCOC[C@H]2C(=O)O)NC(c2nccs2)=N[C@H]1c1ccc(Br)c(F)c1
- CC50 at 120 h [1]: 14 µM
- Activity [2]: 73%

Structure (SMILES): CCOC(=O)C1=C(CN2CCOC[C@H]2C(=O)O)NC(c2nccs2)=N[C@H]1c1ccc(F)cc1F
- CC50 at 120 h [1]: > 100 µM
- Activity [2]: 135%

Structure (SMILES): CCOC(=O)C1=C(CN2CCOC[C@H]2C(=O)O)NC(c2nccs2)=N[C@H]1c1cccc(F)c1
- CC50 at 120 h [1]: 69 µM
- Activity [2]: 94%

Structure (SMILES): COC(=O)C1=C(CN2CCOC[C@H]2C(=O)O)N=C(c2nccs2)N[C@H]1c1ccc(F)cc1Cl
- CC50 at 120 h [1]: > 100 µM
- Activity [2]: 111%

Structure (SMILES): COC(=O)C1=C(CN2CC(F)(F)C[C@H]2C(=O)O)NC(c2nccs2)=N[C@H]1c1ccc(F)cc1Cl
- CC50 at 120 h [1]: 65 µM
- Activity [2]: 109%

Structure (SMILES): CCOC(=O)C1=C(CN2CCOC[C@H]2C(=O)O)NC(c2nccs2)=N[C@H]1c1ccc(F)cc1Cl
- CC50 at 120 h [1]: > 100 µM
- Activity [2]: 173%

Structure (SMILES): CCOC(=O)C1=C(CN2CC(F)(F)C[C@H]2C(=O)O)NC(c2nccs2)=N[C@H]1c1ccc(F)cc1Cl
- CC50 at 120 h [1]: > 100 µM
- Activity [2]: 123%

Structure (SMILES): COC(=O)C1=C(CN2CC(F)(F)C[C@H]2C(=O)O)NC(c2nccs2)=N[C@H]1c1ccc(F)cc1F
- CC50 at 120 h [1]: > 100 µM
- Activity [2]: 96%

Structure (SMILES): CCOC(=O)C1=C(CN2CCOC[C@H]2C(=O)O)NC(c2nccs2)=N[C@H]1c1cc(F)c(F)c(F)c1
- CC50 at 120 h [1]: > 100 µM
- Activity [2]: 72%
